Tests used:
Cannabinoid receptor 1 [1] = biological target: T1, Cannabinoid receptor 1 (Homo sapiens, UniProt P21554); assay: biochemical; assay type: cell-based, HEK293
Cannabinoid receptor 1 [2] = biological target: T1, Cannabinoid receptor 1; assay: Antagonist activity at human CB1 receptor expressed in CHOK1 cells assessed as inhibition of forskolin-stimulated cAMP levels; assay type: functional, cell-based; details: CHO-K1
Method in brief: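 Incubated 20 min at 37 °C with graded agonist plus 3 µM forskolin (final), with or without a fixed antagonist concentration. cAMP measured by scintillation proximity assay. Kb from the agonist EC50 concentration ratio: pKb = log(CR−1) − log B.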

Cannabinoid receptor 2 = Cannabinoid receptor 2 (Homo sapiens, UniProt P34972); assay: Displacement of [3H][…] from human CB2 receptor expressed in HEK293 cells; assay type: cell-based
Method in brief: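 HEK 293 membranes expressing human CB-2 (3.3 µg protein) incubated with 0.3 nM [3H]CP 55940 and varying competitor concentrations. Binding buffer: 50 mM Tris pH 7.4, 2.5 mM EDTA, 5 mM MgCl2, 0.1% fatty-acid-free BSA; 90 min at 30 °C with shaking. Nonspecific binding defined with 10 µM WIN 55212-2. Filtered through GF/C plates, read by scintillation counting. Nonlinear regression; mean of two or more triplicate runs.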

[3] = Cmax in Wistar rat plasma at 10 mg/kg, po; assay type: ADME, organism-based; parameters: dose 10 mg/kg, route oral
Method in brief: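 Wistar rats dosed orally at 10 mg/kg, typically as a 30% cyclodextrin suspension or as a suspension in PEG400/25 mM methanesulfonic acid (80:20). Plasma levels sampled typically at 0.5, 1 and 2 h after dosing; Cmax taken from these time points.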

Rattus norvegicus [4] = assay: Reduction of food intake in fasted-refed Wistar rat at 10 mg/kg, po after 0.5 to 4 hrs; assay type: functional; parameters: scale not given: the % may be the effect or the level left
Method in brief: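 Male Wistar rats, individually housed on mesh floors, 12-h/12-h light/dark cycle, fasted overnight (18 h). Single oral dose of vehicle or compound at 10 mg/kg (2 mL/kg), vehicle 30% cyclodextrin or PEG/MSA, 1 h before re-feeding. Cumulative food intake recorded at 30, 60, 90, 180 and 240 min, corrected for spillage. 10 rats per group; percent reduction versus vehicle.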

[5] = Drug level in Wistar rat brain at 10 mg/kg, po after 2 hrs; assay type: ADME, organism-based; parameters: dose 10 mg/kg, route oral; details: read-out: Drug uptake
Method in brief: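 Brain levels measured 2 h after a 10 mg/kg oral dose to Wistar rats, within pharmacokinetic screening; oral vehicle was PEG/MSA suspension.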

Rattus norvegicus [6] = assay: Reduction of body weight in Zucker fa/fa rat at 10 mg/kg, po after 8 days; assay type: functional; parameters: scale not given: the % may be the effect or the level left
Method in brief: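 Two-day baseline body weight and 24 h food and water intake, then weight-matched into groups. Daily oral dose of 1, 5 or 10 mg/kg suspension (2 mL/kg) before the nocturnal feeding phase. Body weight recorded daily; change versus vehicle-treated rats.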

Sequence of Cannabinoid receptor 2 (P34972 whole entry): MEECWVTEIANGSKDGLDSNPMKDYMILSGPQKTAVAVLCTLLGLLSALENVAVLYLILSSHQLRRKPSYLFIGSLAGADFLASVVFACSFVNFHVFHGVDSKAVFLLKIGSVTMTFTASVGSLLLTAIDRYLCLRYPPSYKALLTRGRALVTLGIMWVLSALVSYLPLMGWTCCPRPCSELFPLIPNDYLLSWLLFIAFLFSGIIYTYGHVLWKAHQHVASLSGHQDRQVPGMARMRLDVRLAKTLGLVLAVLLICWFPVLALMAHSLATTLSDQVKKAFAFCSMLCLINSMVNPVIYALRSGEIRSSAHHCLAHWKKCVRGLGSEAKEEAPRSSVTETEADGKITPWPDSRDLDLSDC
T1 sequence (P21554 whole entry): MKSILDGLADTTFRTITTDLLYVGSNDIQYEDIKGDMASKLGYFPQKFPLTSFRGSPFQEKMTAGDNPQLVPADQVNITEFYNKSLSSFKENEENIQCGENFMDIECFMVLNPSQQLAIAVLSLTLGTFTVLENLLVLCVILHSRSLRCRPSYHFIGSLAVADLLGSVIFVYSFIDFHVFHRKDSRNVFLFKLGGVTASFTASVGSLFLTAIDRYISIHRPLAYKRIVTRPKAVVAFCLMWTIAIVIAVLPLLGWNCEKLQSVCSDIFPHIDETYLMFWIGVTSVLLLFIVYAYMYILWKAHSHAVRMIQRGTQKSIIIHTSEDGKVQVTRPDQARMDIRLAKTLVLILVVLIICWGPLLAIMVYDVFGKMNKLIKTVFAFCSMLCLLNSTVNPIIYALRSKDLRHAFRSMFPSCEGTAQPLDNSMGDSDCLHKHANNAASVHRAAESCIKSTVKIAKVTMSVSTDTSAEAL

Row | Compound | Ki (Cannabinoid receptor 1 [1]) [nM] | other results
1 | O=C(NC1CCCCC1)c1cn(-c2ccc(F)cc2)c(-c2ccccc2Cl)n1 | 20 | –
2 | O=C(NC1CCCCC1)c1cn(-c2ccc(F)cc2)c(-c2ccc(Cl)cc2Cl)n1 | 8.2 | –
3 | CC(C)c1c(C(=O)N[C@H]2CCCC[C@@H]2O)nc(-c2ccccc2Cl)n1-c1ccc(Cl)cc1 | 18 | –
4 | O=C(N[C@@H]1CCCC[C@H]1O)c1cn(-c2ccc(Cl)cc2)c(-c2ccccc2Cl)n1 | 97 | Kb (Cannabinoid receptor 1 [2]): 22 nM
5 | O=C(NC1CCCCC1)c1cn(-c2cccnc2)c(-c2ccccc2Cl)n1 | 1100 | –
6 | CCCc1c(C(=O)N[C@H]2CCCC[C@@H]2O)nc(-c2ccccc2Cl)n1-c1ccc(Cl)cc1 | 5.7 | Ki (Cannabinoid receptor 2): 2700 nM; Kb (Cannabinoid receptor 1 [2]): 1.4 nM
7 | COc1ccccc1-c1nc(C(=O)NC2CCCCC2)cn1-c1ccc(Cl)cc1 | 95 | –
8 | COc1ccc(-n2cc(C(=O)NC3CCCCC3)nc2-c2ccc(Cl)cc2Cl)cc1 | 4.9 | –
9 | Cc1c(C(=O)N[C@H]2CCCC[C@@H]2O)nc(-c2ccccc2Cl)n1-c1ccc(Cl)cc1 | 6.9 | –
10 | N[C@@H]1CCCC[C@H]1NC(=O)c1cn(-c2ccc(Cl)cc2)c(-c2ccc(Cl)cc2Cl)n1 | 940 | –
11 | Cc1ccc(-c2nc(C(=O)NC3CCCCC3)cn2-c2ccc(Cl)cc2)c(C)c1 | 7.2 | –
12 | O=C(N[C@@H]1c2ccccc2C[C@@H]1O)c1cn(-c2ccc(Cl)cc2)c(-c2ccccc2Cl)n1 | 18 | Ki (Cannabinoid receptor 2): 5100 nM; Kb (Cannabinoid receptor 1 [2]): 9.2 nM
13 | O=C(N[C@H]1CCCC[C@@H]1O)c1cn(-c2ccc(Cl)cc2)c(-c2ccccc2Cl)n1 | 29 | Ki (Cannabinoid receptor 2): 5300 nM; Kb (Cannabinoid receptor 1 [2]): 7.1 nM; Cmax [3]: 1640 nM; Activity (Rattus norvegicus [4]): 34%; concentration at 2 h [5]: 110 nM
14 | O=C(NC1CCCCC1)c1cn(-c2ccc(Cl)cc2)c(-c2ccc(F)cc2F)n1 | 36 | –
15 | O=C(NC1CCCCC1)c1cn(-c2ccc(Cl)cc2)c(-c2ccccc2Cl)n1 | 2.2 | Ki (Cannabinoid receptor 2): 2300 nM; Kb (Cannabinoid receptor 1 [2]): 11 nM
16 | Cc1ccc(-n2cc(C(=O)NC3CCCCC3)nc2-c2ccccc2Cl)cc1 | 4.6 | –
17 | CCCCc1c(C(=O)N[C@H]2CCCC[C@@H]2O)nc(-c2ccccc2Cl)n1-c1ccc(Cl)cc1 | 10 | –
18 | CCc1c(C(=O)N[C@H]2CCCC[C@@H]2O)nc(-c2ccccc2Cl)n1-c1ccc(Cl)cc1 | – | Ki (Cannabinoid receptor 2): 2300 nM
19 | O=C(NC1CCCCC1)c1cn(-c2ccc(Cl)cc2)c(-c2ccccc2)n1 | 130 | –
20 | Cc1c(C(=O)NN2CCCCC2)nn(-c2ccc(Cl)cc2Cl)c1-c1ccc(Cl)cc1 [RIMONABANT] | – | Activity (Rattus norvegicus [6]): 6.5%
